# Measured values taken from ChEMBL document CHEMBL1138800, “Synthesis and biological evaluation of novel N6-[4-(substituted)sulfonamidophenylcarbamoyl]adenosine-5'-uronamides as A3 adenosine receptor agonists” (J Med Chem, 2004).
# Target: T1, Adenosine receptor A1 (Homo sapiens, UniProt P30542)
# T1 sequence (P30542 whole entry): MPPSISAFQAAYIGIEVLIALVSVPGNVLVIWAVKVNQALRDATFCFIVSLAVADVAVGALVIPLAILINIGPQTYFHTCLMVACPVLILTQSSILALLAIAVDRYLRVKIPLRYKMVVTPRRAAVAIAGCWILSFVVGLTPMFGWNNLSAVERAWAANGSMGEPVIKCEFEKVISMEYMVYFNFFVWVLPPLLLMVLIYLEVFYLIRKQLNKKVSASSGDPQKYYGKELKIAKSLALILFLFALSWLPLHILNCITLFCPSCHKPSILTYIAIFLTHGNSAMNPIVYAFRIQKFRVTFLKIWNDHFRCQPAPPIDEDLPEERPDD
# Assay: Displacement of [3H]CHA binding to Adenosine A1 receptor expressed in CHO cells
# Format: cell-based
# Details: not given
# How it was run: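 Human A1-transfected CHO membranes (adenosine deaminase-treated), 50 µg protein, incubated 120 min at 25 °C in 50 mM Tris HCl pH 7.4 with 1 nM [3H]-CHA and 6-8 agonist concentrations; nonspecific binding with 10 µM CHA. Filtration through GF/B filters, scintillation counting; Ki from IC50 via Cheng-Prusoff; geometric mean with confidence limits.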
row,SMILES,Ki
1,"CCNC(=O)[C@H]1OC(n2cnc3c(NC(=O)Nc4ccc(S(=O)(=O)NCC)cc4)ncnc32)C(O)C1O (single isomer, unassigned)",250 nM
2,"CCNC(=O)[C@H]1OC(n2cnc3c(NC(=O)Nc4ccc(S(=O)(=O)N(CCCl)CCCl)cc4)ncnc32)C(O)C1O (single isomer, unassigned)",730 nM
3,"CCCCCNS(=O)(=O)c1ccc(NC(=O)Nc2ncnc3c2ncn3C2O[C@H](C(=O)NCC)C(O)C2O)cc1 (single isomer, unassigned)",445 nM
4,"CCNC(=O)[C@H]1OC(n2cnc3c(NC(=O)Nc4ccc(S(=O)(=O)NCc5ccccc5)cc4)ncnc32)C(O)C1O (single isomer, unassigned)",300 nM

# Now from value to compound:
row,Ki,SMILES
1,250 nM,"CCNC(=O)[C@H]1OC(n2cnc3c(NC(=O)Nc4ccc(S(=O)(=O)N5CC=CC5)cc4)ncnc32)C(O)C1O (single isomer, unassigned)"
2,280 nM,"CCNC(=O)[C@H]1OC(n2cnc3c(NC(=O)Nc4ccc(S(=O)(=O)N(C)C)cc4)ncnc32)C(O)C1O (single isomer, unassigned)"

# Target: T2, Adenosine receptor A3 (Homo sapiens, UniProt P0DMS8)
# T2 sequence (P0DMS8 whole entry): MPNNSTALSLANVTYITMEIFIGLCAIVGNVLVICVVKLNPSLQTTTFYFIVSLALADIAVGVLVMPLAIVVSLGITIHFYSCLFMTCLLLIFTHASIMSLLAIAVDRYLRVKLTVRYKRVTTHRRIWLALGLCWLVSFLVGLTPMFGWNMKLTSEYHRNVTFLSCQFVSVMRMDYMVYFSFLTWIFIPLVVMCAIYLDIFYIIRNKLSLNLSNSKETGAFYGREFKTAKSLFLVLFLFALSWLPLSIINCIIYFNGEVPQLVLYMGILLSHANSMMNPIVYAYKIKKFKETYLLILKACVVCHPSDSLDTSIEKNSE
# Assay: Inhibition of (10 uM) forskolin-mediated cAMP production in CHO cells expressing human Adenosine A3 receptor
# Format: functional, cell-based
# Details: not given
row,IC50,SMILES
1,42 nM,"C=CCN(C)S(=O)(=O)c1ccc(NC(=O)Nc2ncnc3c2ncn3C2O[C@H](C(=O)NCC)C(O)C2O)cc1 (single isomer, unassigned)"

# Target: Adenosine receptors; A1 & A3 (Homo sapiens) (UniProt P30542+P0DMS8)
# Assay: Ratio of binding affinity for Adenosine A1 and Adenosine A3 receptors
# Format: protein assay
# Details: not given
row,Ratio,SMILES
1,13.2,"CCNC(=O)[C@H]1OC(n2cnc3c(NC(=O)Nc4ccc(S(=O)(=O)N5CC=CC5)cc4)ncnc32)C(O)C1O (single isomer, unassigned)"
2,10.9,"CCNC(=O)[C@H]1OC(n2cnc3c(NC(=O)Nc4ccc(S(=O)(=O)NCC)cc4)ncnc32)C(O)C1O (single isomer, unassigned)"
3,5.56,"CCCCCNS(=O)(=O)c1ccc(NC(=O)Nc2ncnc3c2ncn3C2O[C@H](C(=O)NCC)C(O)C2O)cc1 (single isomer, unassigned)"

row,SMILES,Ratio
1,"CCNC(=O)[C@H]1OC(n2cnc3c(NC(=O)Nc4ccc(S(=O)(=O)N(CCCl)CCCl)cc4)ncnc32)C(O)C1O (single isomer, unassigned)",31.7

# Target: T3, Adenosine receptor A2a (Homo sapiens, UniProt P29274)
# T3 sequence (P29274 whole entry): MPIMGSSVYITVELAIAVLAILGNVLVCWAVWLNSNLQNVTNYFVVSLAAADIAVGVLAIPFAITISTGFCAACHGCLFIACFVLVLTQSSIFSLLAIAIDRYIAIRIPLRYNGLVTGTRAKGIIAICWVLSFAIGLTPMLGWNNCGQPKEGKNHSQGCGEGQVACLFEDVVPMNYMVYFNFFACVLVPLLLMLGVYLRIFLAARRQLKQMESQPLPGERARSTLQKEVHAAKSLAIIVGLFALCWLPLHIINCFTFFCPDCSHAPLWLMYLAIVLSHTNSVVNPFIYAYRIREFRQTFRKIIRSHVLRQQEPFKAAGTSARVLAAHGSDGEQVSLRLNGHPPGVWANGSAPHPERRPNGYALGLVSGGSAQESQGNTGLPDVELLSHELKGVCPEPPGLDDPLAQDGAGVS
# Assay: Displacement of [3H]CGS-21680 binding to Adenosine A2 receptor expressed in CHO cells
# Format: cell-based
# Details: not given
row,SMILES,Ki
1,"C=CCN(C)S(=O)(=O)c1ccc(NC(=O)Nc2ncnc3c2ncn3C2O[C@H](C(=O)NCC)C(O)C2O)cc1 (single isomer, unassigned)",> 1000 nM
2,"CCNC(=O)[C@H]1OC(n2cnc3c(NC(=O)Nc4ccc(S(=O)(=O)N(CC)CC)cc4)ncnc32)C(O)C1O (single isomer, unassigned)",> 1000 nM
3,"CCNC(=O)[C@H]1OC(n2cnc3c(NC(=O)Nc4ccc(S(=O)(=O)NCC)cc4)ncnc32)C(O)C1O (single isomer, unassigned)",> 1000 nM
4,"CCNC(=O)[C@H]1OC(n2cnc3c(NC(=O)Nc4ccc(S(=O)(=O)N(CCCl)CCCl)cc4)ncnc32)C(O)C1O (single isomer, unassigned)",> 1000 nM
5,"CCCCCNS(=O)(=O)c1ccc(NC(=O)Nc2ncnc3c2ncn3C2O[C@H](C(=O)NCC)C(O)C2O)cc1 (single isomer, unassigned)",> 1000 nM
6,"CCNC(=O)[C@H]1OC(n2cnc3c(NC(=O)Nc4ccc(S(=O)(=O)NCc5ccccc5)cc4)ncnc32)C(O)C1O (single isomer, unassigned)",> 1000 nM

# Further lines, results first:
row,Ki,SMILES
1,> 1000 nM,"CCNC(=O)[C@H]1OC(n2cnc3c(NC(=O)Nc4ccc(S(=O)(=O)N5CCCC5)cc4)ncnc32)C(O)C1O (single isomer, unassigned)"
2,> 1000 nM,"CCNC(=O)[C@H]1OC(n2cnc3c(NC(=O)Nc4ccc(S(=O)(=O)N5CC=CC5)cc4)ncnc32)C(O)C1O (single isomer, unassigned)"
3,> 1000 nM,"CCNC(=O)[C@H]1OC(n2cnc3c(NC(=O)Nc4ccc(S(=O)(=O)N(C)C)cc4)ncnc32)C(O)C1O (single isomer, unassigned)"
4,> 1000 nM,"CCNC(=O)[C@H]1OC(n2cnc3c(NC(=O)Nc4ccc(S(=O)(=O)N5CCCCC5)cc4)ncnc32)C(O)C1O (single isomer, unassigned)"

# Target: T2, Adenosine receptor A3
# Assay: Displacement of [125I]AB-MECA binding to Adenosine A3 receptor expressed in CHO cells
# Format: cell-based
# Details: not given
row,SMILES,Ki
1,"C=CCN(C)S(=O)(=O)c1ccc(NC(=O)Nc2ncnc3c2ncn3C2O[C@H](C(=O)NCC)C(O)C2O)cc1 (single isomer, unassigned)",10 nM
2,"CCNC(=O)[C@H]1OC(n2cnc3c(NC(=O)Nc4ccc(S(=O)(=O)NCC)cc4)ncnc32)C(O)C1O (single isomer, unassigned)",23 nM
3,"CCNC(=O)[C@H]1OC(n2cnc3c(NC(=O)Nc4ccc(S(=O)(=O)N(CCCl)CCCl)cc4)ncnc32)C(O)C1O (single isomer, unassigned)",23 nM
4,"CCCCCNS(=O)(=O)c1ccc(NC(=O)Nc2ncnc3c2ncn3C2O[C@H](C(=O)NCC)C(O)C2O)cc1 (single isomer, unassigned)",80 nM

# Second part, the compound after the results:
row,Ki,SMILES
1,22 nM,"CCNC(=O)[C@H]1OC(n2cnc3c(NC(=O)Nc4ccc(S(=O)(=O)N5CCCC5)cc4)ncnc32)C(O)C1O (single isomer, unassigned)"
2,19 nM,"CCNC(=O)[C@H]1OC(n2cnc3c(NC(=O)Nc4ccc(S(=O)(=O)N5CC=CC5)cc4)ncnc32)C(O)C1O (single isomer, unassigned)"

# Target: T3, Adenosine receptor A2a
# Assay: Inhibition of [3H]CGS-21680 binding to Adenosine A2A receptor expressed in CHO cells
# Format: cell-based
# Parameters: concentration or dose not given beside the values
# Details: concentration not given here
row,SMILES,inhibition
1,"CCNC(=O)[C@H]1OC(n2cnc3c(NC(=O)Nc4ccc(S(=O)(=O)N(C)C(C)C)cc4)ncnc32)C(O)C1O (single isomer, unassigned)",13%
2,"C=CCN(C)S(=O)(=O)c1ccc(NC(=O)Nc2ncnc3c2ncn3C2O[C@H](C(=O)NCC)C(O)C2O)cc1 (single isomer, unassigned)",10%
3,"CCNC(=O)[C@H]1OC(n2cnc3c(NC(=O)Nc4ccc(S(=O)(=O)N(CC)CC)cc4)ncnc32)C(O)C1O (single isomer, unassigned)",28%
4,"CCNC(=O)[C@H]1OC(n2cnc3c(NC(=O)Nc4ccc(S(=O)(=O)NCC)cc4)ncnc32)C(O)C1O (single isomer, unassigned)",34%
5,"CCNC(=O)[C@H]1OC(n2cnc3c(NC(=O)Nc4ccc(S(=O)(=O)N(CCCl)CCCl)cc4)ncnc32)C(O)C1O (single isomer, unassigned)",27%
6,"CCCCCNS(=O)(=O)c1ccc(NC(=O)Nc2ncnc3c2ncn3C2O[C@H](C(=O)NCC)C(O)C2O)cc1 (single isomer, unassigned)",32%
7,"CCNC(=O)[C@H]1OC(n2cnc3c(NC(=O)Nc4ccc(S(=O)(=O)NCc5ccccc5)cc4)ncnc32)C(O)C1O (single isomer, unassigned)",30%

# Now from value to compound:
row,inhibition,SMILES
1,23%,"CCNC(=O)[C@H]1OC(n2cnc3c(NC(=O)Nc4ccc(S(=O)(=O)N5CCCC5)cc4)ncnc32)C(O)C1O (single isomer, unassigned)"
2,17%,"CCNC(=O)[C@H]1OC(n2cnc3c(NC(=O)Nc4ccc(S(=O)(=O)N5CC=CC5)cc4)ncnc32)C(O)C1O (single isomer, unassigned)"
3,21%,"CCNC(=O)[C@H]1OC(n2cnc3c(NC(=O)Nc4ccc(S(=O)(=O)N(C)C)cc4)ncnc32)C(O)C1O (single isomer, unassigned)"
4,15%,"CCNC(=O)[C@H]1OC(n2cnc3c(NC(=O)Nc4ccc(S(=O)(=O)N5CCCCC5)cc4)ncnc32)C(O)C1O (single isomer, unassigned)"
